{"source": "ChEMBL document CHEMBL3120083", "about": "“Discovery of N-[4-[6-tert-butyl-5-methoxy-8-(6-methoxy-2-oxo-1H-pyridin-3-yl)-3-quinolyl]phenyl]methanesulfonamide (RG7109), a potent inhibitor of the hepatitis C virus NS5B polymerase” (J Med Chem, 2014)", "key": {"[1]": {"tested_on": "Hepatitis C virus", "test": "Antiviral activity against Hepatitis C virus genotype 1b Con1 infected in human 2209-23 cells after 72 hrs by luciferase reporter gene assay", "format": "functional, organism-based, Hepacivirus hominis", "conditions": "isolate Con1, 2209-23, 72 h", "procedure,_shortened": "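Stable GT-1b Con1 subgenomic replicon cell line expressing a renilla luciferase reporter, used as the readout of inhibition. EC50 from luciferase signal, n 2.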"}, "[2]": {"tested_on": "Hepatitis C virus", "test": "Antiviral activity against Hepatitis C virus genotype 1a H77 infected in human 2209-23 cells after 72 hrs by luciferase reporter gene assay", "format": "functional, organism-based, Hepacivirus hominis", "conditions": "genotype 1a H77, 2209-23, 72 h"}, "[3]": {"test": "Thermodynamic solubility of the compound", "format": "physicochemical", "conditions": "read-out: Therm_solubility"}, "[4]": {"test": "Inhibition of N-terminal 6xHis-tagged Hepatitis C virus genotype 1b Con1 NS5B polymerase containing 21-amino acid deletion at C-terminus expressed in Escherichia coli using radiolabeled UTP as substrate after 2 hrs by scintillation counting analysis", "parameters": "species or system Hepatitis C virus (isolate Con1)", "procedure,_shortened": "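GT-1b Con1 NS5B polymerase (NS5B570n-Con1) activity assay run with RNA template at 3 nM and enzyme at 3 nM. IC50 reported in nM.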"}, "[5]": {"tested_on": "Hepatocyte", "test": "Intrinsic clearance in rat hepatocytes assessed per 10^6 cells", "format": "ADME, cell-based", "procedure,_shortened": "(§1)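 Suspended hepatocytes (about 1.0×10^6 cells/mL) in Williams' medium E with glutamine, antibiotics, insulin, dexamethasone and 10% FCS, 37 °C, 5% CO2, shaken at 900 rpm. Compound at 0.1–10.0 μM. Stopped with methanol plus internal standard at 2–180 min. Parent remaining by LC/MS/MS peak area ratio, in duplicate.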"}, "[6]": {"tested_on": "Hepatocyte", "test": "Intrinsic clearance in human hepatocytes assessed per 10^6 cells", "format": "ADME, cell-based", "procedure,_shortened": "as §1"}, "[7]": {"tested_on": "Hepatitis C virus", "test": "Ratio of EC50 for Hepatitis C virus genotype 1b Con1 in presence of human serum to EC50 for Hepatitis C virus genotype 1b Con1", "format": "functional, Hepacivirus hominis, isolate Con1"}, "[8]": {"tested_on": "Hepatitis C virus", "test": "Ratio of EC50 for Hepatitis C virus genotype 1a H77 in presence of human serum to EC50 for Hepatitis C virus genotype 1a H77", "format": "functional, Hepacivirus hominis"}, "[9]": {"tested_on": "Hepatitis C virus", "test": "Antiviral activity against Hepatitis C virus genotype 1b Con1 infected in human 2209-23 cells after 72 hrs by luciferase reporter gene assay in presence of 40% human serum", "format": "functional, organism-based, Hepacivirus hominis", "conditions": "isolate Con1, 2209-23, 72 h"}, "[10]": {"tested_on": "Hepatitis C virus", "test": "Antiviral activity against Hepatitis C virus genotype 1a H77 infected in human 2209-23 cells after 72 hrs by luciferase reporter gene assay in presence of 40% human serum", "format": "functional, organism-based, Hepacivirus hominis", "conditions": "genotype 1a H77, 2209-23, 72 h"}, "[11]": {"test": "Ratio of EC50 for Hepatitis C virus genotype 1a H77 to EC50 for Hepatitis C virus genotype 1b Con1", "format": "functional"}}, "data": [{"smiles": "COc1c(C(C)(C)C)cc(-c2cn(C)c(=O)[nH]c2=O)c2ncc(-c3ccc(NS(C)(=O)=O)cc3)cc12", "values": [{"measurement": "EC50", "setting": "[1]", "result": 0.0015, "unit": "µM"}, {"measurement": "EC50", "setting": "[2]", "result": 0.003, "unit": "µM"}]}, {"smiles": "COc1c(C(C)(C)C)cc(-c2ccc(C)[nH]c2=O)c2ncc(C#CCCNS(C)(=O)=O)cc12", "values": [{"measurement": "solubility thermodynamic", "setting": "[3]", "result": "< 1", "unit": "µg/mL"}, {"measurement": "IC50", "setting": "[4]", "result": 0.005, "unit": "µM"}, {"measurement": "EC50", "setting": "[2]", "result": 0.341, "unit": "µM"}]}, {"smiles": "COc1c(C2(C(F)F)CC2)cc(-n2ccc(=O)[nH]c2=O)c2ncc(-c3ccc(NS(C)(=O)=O)cc3)cc12", "values": [{"measurement": "CLH", "setting": "[5]", "result": 1.7, "unit": "uL/min/10^6 cells"}, {"measurement": "CLH", "setting": "[6]", "result": 0.1, "unit": "uL/min/10^6 cells"}, {"measurement": "EC50", "setting": "[1]", "result": 0.016, "unit": "µM"}, {"measurement": "EC50", "setting": "[2]", "result": 0.095, "unit": "µM"}]}, {"smiles": "CC(C)(C)c1cc(-c2cc(F)c[nH]c2=O)c2ncc(-c3ccc(NS(C)(=O)=O)cc3)cc2c1", "values": [{"measurement": "EC50", "setting": "[1]", "result": 0.016, "unit": "µM"}, {"measurement": "EC50", "setting": "[2]", "result": 0.025, "unit": "µM"}]}, {"smiles": "COc1c(C(C)(C)C)cc(-n2ccc(=O)[nH]c2=O)c2ncc(-c3ccc(NS(C)(=O)=O)cc3)cc12", "values": [{"measurement": "Ratio EC50", "setting": "[7]", "result": 1.7}, {"measurement": "Ratio EC50", "setting": "[8]", "result": 1.7}, {"measurement": "EC50", "setting": "[9]", "result": 0.0056, "unit": "µM"}, {"measurement": "EC90", "setting": "[9]", "result": 0.029, "unit": "µM"}, {"measurement": "EC50", "setting": "[10]", "result": 0.016, "unit": "µM"}, {"measurement": "EC90", "setting": "[10]", "result": 0.123, "unit": "µM"}, {"measurement": "Ratio EC50", "setting": "[11]", "result": 2.2}, {"measurement": "CLH", "setting": "[5]", "result": 20, "unit": "uL/min/10^6 cells"}, {"measurement": "CLH", "setting": "[6]", "result": 7.9, "unit": "uL/min/10^6 cells"}, {"measurement": "EC50", "setting": "[1]", "result": 0.0032, "unit": "µM"}, {"measurement": "EC50", "setting": "[2]", "result": 0.0072, "unit": "µM"}]}, {"smiles": "COc1c(C(C)(C)C)cc(-c2ccc[nH]c2=O)c2ncc(N3CC(CNS(C)(=O)=O)C3)cc12", "values": [{"measurement": "IC50", "setting": "[4]", "result": 0.0035, "unit": "µM"}, {"measurement": "EC50", "setting": "[2]", "result": 0.532, "unit": "µM"}]}, {"smiles": "COc1c(C(C)(C)C)cc(-c2ccc[nH]c2=O)c2ncc(N3CC[C@H](CNS(C)(=O)=O)C3)cc12", "values": [{"measurement": "solubility thermodynamic", "setting": "[3]", "result": 11, "unit": "µg/mL"}, {"measurement": "IC50", "setting": "[4]", "result": 0.0002, "unit": "µM"}, {"measurement": "EC50", "setting": "[2]", "result": 0.0079, "unit": "µM"}]}, {"smiles": "COc1c(CC(F)(F)F)cc(-n2ccc(=O)[nH]c2=O)c2ncc(-c3ccc(NS(C)(=O)=O)cc3)cc12", "values": [{"measurement": "CLH", "setting": "[5]", "result": 3.7, "unit": "uL/min/10^6 cells"}, {"measurement": "CLH", "setting": "[6]", "result": 0.8, "unit": "uL/min/10^6 cells"}, {"measurement": "EC50", "setting": "[1]", "result": 0.119, "unit": "µM"}, {"measurement": "EC50", "setting": "[2]", "result": 0.839, "unit": "µM"}]}, {"smiles": "COc1c(C(F)(F)F)cc(-n2ccc(=O)[nH]c2=O)c2ncc(-c3ccc(NS(C)(=O)=O)cc3)cc12", "values": [{"measurement": "CLH", "setting": "[5]", "result": 1.8, "unit": "uL/min/10^6 cells"}, {"measurement": "CLH", "setting": "[6]", "result": 1.5, "unit": "uL/min/10^6 cells"}, {"measurement": "EC50", "setting": "[1]", "result": 0.057, "unit": "µM"}, {"measurement": "EC50", "setting": "[2]", "result": 0.821, "unit": "µM"}]}, {"smiles": "Cc1ccc(-c2cc(C(C)(C)C)cc3cc(N4CCCC(CNS(C)(=O)=O)C4)cnc23)c(=O)[nH]1", "note": "(stereo unspecified)", "values": [{"measurement": "solubility thermodynamic", "setting": "[3]", "result": 66, "unit": "µg/mL"}, {"measurement": "IC50", "setting": "[4]", "result": 0.625, "unit": "µM"}, {"measurement": "EC50", "setting": "[2]", "result": "> 1", "unit": "µM"}]}, {"smiles": "COc1c(C(C)(C)C)cc(-c2ccc(C)[nH]c2=O)c2ncc(-c3ccc(NS(C)(=O)=O)cc3)cc12", "values": [{"measurement": "EC50", "setting": "[1]", "result": 0.002, "unit": "µM"}, {"measurement": "EC50", "setting": "[2]", "result": 0.0042, "unit": "µM"}]}, {"smiles": "CC(C)(C)c1nc(-n2ccc(=O)[nH]c2=O)c2ccc(-c3ccc(NS(C)(=O)=O)cc3)cc2n1", "values": [{"measurement": "EC50", "setting": "[2]", "result": 0.017, "unit": "µM"}]}, {"smiles": "COc1c(C(C)(C)C)cc(N2CCCNC2=O)c2ncc(-c3ccc(NS(C)(=O)=O)cc3)cc12", "values": [{"measurement": "EC50", "setting": "[1]", "result": 0.02, "unit": "µM"}, {"measurement": "EC50", "setting": "[2]", "result": 0.064, "unit": "µM"}]}, {"smiles": "COc1c(C(C)(C)C)cc(-c2ccc[nH]c2=O)c2ncc(-c3ccc(NS(C)(=O)=O)cc3)cc12", "values": [{"measurement": "Ratio EC50", "setting": "[7]", "result": 0.8}, {"measurement": "Ratio EC50", "setting": "[8]", "result": 0.8}, {"measurement": "EC50", "setting": "[9]", "result": 0.011, "unit": "µM"}, {"measurement": "EC90", "setting": "[9]", "result": 0.047, "unit": "µM"}, {"measurement": "EC50", "setting": "[10]", "result": 0.004, "unit": "µM"}, {"measurement": "EC90", "setting": "[10]", "result": 0.025, "unit": "µM"}, {"measurement": "Ratio EC50", "setting": "[11]", "result": 1.7}, {"measurement": "EC50", "setting": "[1]", "result": 0.0031, "unit": "µM"}, {"measurement": "EC50", "setting": "[2]", "result": 0.0052, "unit": "µM"}]}, {"smiles": "COc1c(C(C)(C)C)cc(-n2ccc(=O)[nH]c2=O)c2ccc(-c3ccc(NS(C)(=O)=O)cc3)nc12", "values": [{"measurement": "EC50", "setting": "[1]", "result": 0.012, "unit": "µM"}, {"measurement": "EC50", "setting": "[2]", "result": 0.083, "unit": "µM"}]}, {"smiles": "COc1c(C(C)(C)C)cc(-n2ccc(=O)[nH]c2=O)c2ccc(-c3ccc(NS(C)(=O)=O)cc3)cc12", "values": [{"measurement": "EC50", "setting": "[1]", "result": 0.001, "unit": "µM"}, {"measurement": "EC50", "setting": "[2]", "result": 0.004, "unit": "µM"}]}, {"smiles": "COc1c(/C=C/c2ccc(NS(C)(=O)=O)cc2)cc(-c2cc(F)c[nH]c2=O)cc1C(C)(C)C", "values": [{"measurement": "EC90", "setting": "[9]", "result": 0.128, "unit": "µM"}, {"measurement": "EC90", "setting": "[10]", "result": 0.531, "unit": "µM"}]}, {"smiles": "COc1c(C(C)(C)C)cc(N2CCC(=O)NC2=O)c2ncc(-c3ccc(NS(C)(=O)=O)cc3)cc12", "values": [{"measurement": "Ratio EC50", "setting": "[7]", "result": 1.7}, {"measurement": "Ratio EC50", "setting": "[8]", "result": 1.7}, {"measurement": "EC50", "setting": "[9]", "result": 0.0035, "unit": "µM"}, {"measurement": "EC90", "setting": "[9]", "result": 0.02, "unit": "µM"}, {"measurement": "EC50", "setting": "[10]", "result": 0.01, "unit": "µM"}, {"measurement": "EC90", "setting": "[10]", "result": 0.048, "unit": "µM"}, {"measurement": "Ratio EC50", "setting": "[11]", "result": 1.4}, {"measurement": "EC50", "setting": "[1]", "result": 0.0032, "unit": "µM"}, {"measurement": "EC50", "setting": "[2]", "result": 0.0046, "unit": "µM"}]}, {"smiles": "COc1c(C(C)(C)C)cc(-c2cc(F)c[nH]c2=O)c2ncc(-c3ccc(NS(C)(=O)=O)cc3)cc12", "values": [{"measurement": "EC50", "setting": "[1]", "result": 0.0035, "unit": "µM"}, {"measurement": "EC50", "setting": "[2]", "result": 0.0038, "unit": "µM"}]}, {"smiles": "COc1c(C(C)(C)C)cc(-c2ccc(C)[nH]c2=O)c2ncc(CCCCNS(C)(=O)=O)cc12", "values": [{"measurement": "solubility thermodynamic", "setting": "[3]", "result": 168, "unit": "µg/mL"}, {"measurement": "EC50", "setting": "[2]", "result": "> 1", "unit": "µM"}]}]}
